Laboratory results from BindingDB's records for doi:10.1016/j.bmcl.2009.08.036 (Glaxosmithkline, 2009).

Molecular target: T1, Oxysterols receptor LXR-beta (Homo sapiens, UniProt P55055)
T1 sequence (P55055 whole entry): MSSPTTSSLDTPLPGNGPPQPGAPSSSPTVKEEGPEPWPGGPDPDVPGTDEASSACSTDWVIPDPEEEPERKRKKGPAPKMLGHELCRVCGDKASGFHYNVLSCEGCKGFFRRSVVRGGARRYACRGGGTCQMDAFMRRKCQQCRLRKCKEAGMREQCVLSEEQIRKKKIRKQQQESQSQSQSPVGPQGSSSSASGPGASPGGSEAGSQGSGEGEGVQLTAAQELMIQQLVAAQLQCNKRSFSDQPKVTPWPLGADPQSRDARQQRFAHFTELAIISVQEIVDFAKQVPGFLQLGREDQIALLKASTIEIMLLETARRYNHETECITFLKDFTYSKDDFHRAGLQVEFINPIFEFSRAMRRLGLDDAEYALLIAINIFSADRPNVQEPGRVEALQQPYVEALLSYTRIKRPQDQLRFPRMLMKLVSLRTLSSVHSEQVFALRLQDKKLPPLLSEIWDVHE
Test: Agonist activity at human LXRbeta assessed as association of SRC1 to LXRbeta ligand binding domain by FRET based cell-free ligand sensing assay
Outline: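 Cell-free FRET ligand-sensing assay measuring ligand-dependent recruitment of a 24-amino-acid steroid receptor coactivator 1 (SRC1) fragment to the LXR ligand-binding domain. Percent efficacy is expressed against the maximal agonist response of the reference agonist. Values are means of at least two experiments, standard deviation ≤10%.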

SMILES: O=C(O)C1CCCc2c(OCCCN(Cc3cccc(C(F)(F)F)c3Cl)CC(c3ccccc3)c3ccccc3)cccc21 (racemic) [(+/-)-5-(3-((2-chloro-3-(trifluoromethyl)benzyl)(2,2-diphenylethyl)amino)propoxy)-1,2,3,4-tetrahydronaphthalene-1-carboxylic acid]
- EC50: 26 nM
